Calls of active or inactive are those of the source. The calls are words filed in the database; no cut-off is given here.
Legend:
Renin [1] = target: T1, Renin (Homo sapiens, UniProt P00797); assay: Inhibition of trypsin-activated human recombinant renin
T1 sequence (P00797 whole entry): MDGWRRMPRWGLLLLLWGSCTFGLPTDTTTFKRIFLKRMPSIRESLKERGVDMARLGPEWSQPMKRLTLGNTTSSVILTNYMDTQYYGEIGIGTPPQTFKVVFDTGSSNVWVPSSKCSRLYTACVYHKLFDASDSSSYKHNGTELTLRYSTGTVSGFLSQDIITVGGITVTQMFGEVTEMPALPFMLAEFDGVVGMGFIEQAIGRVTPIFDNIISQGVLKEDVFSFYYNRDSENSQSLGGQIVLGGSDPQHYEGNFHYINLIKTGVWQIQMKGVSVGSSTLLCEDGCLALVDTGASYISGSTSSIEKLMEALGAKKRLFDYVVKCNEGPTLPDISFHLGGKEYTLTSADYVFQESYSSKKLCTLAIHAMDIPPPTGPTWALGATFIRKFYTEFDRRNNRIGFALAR

Renin [2] = target: T1, Renin; assay: Inhibition of human recombinant renin assessed as decrease in plasma renin activity by competitive radioimmunoassay in presence of human plasma
[3] = Cmax in rat at 10 mg/kg, po; format: ADME, organism-based; set-up: dose 10 mg/kg, route oral; conditions: in vivo
[4] = Tmax in rat at 10 mg/kg, po; format: ADME, organism-based; set-up: dose 10 mg/kg, route oral; conditions: in vivo
[5] = (§1) AUC (0 to t) in rat at 10 mg/kg, po; format: ADME, organism-based, Plasma; set-up: dose 10 mg/kg, route oral; conditions: plasma
[6] = Half life in rat at 10 mg/kg, po; format: ADME, organism-based; set-up: dose 10 mg/kg, route oral; conditions: in vivo
[7] = Clearance in rat at 2 mg/kg, iv; format: ADME, organism-based; set-up: dose 2 mg/kg, route intravenous; conditions: in vivo
[8] = Volume of distribution at steady state in rat at 10 mg/kg, po or 2 mg/kg, iv; format: ADME, organism-based; conditions: in vivo, read-out: Vdss
[9] = (§2) Oral bioavailability in rat at 10 mg/kg; format: ADME, organism-based; conditions: in vivo
[10] = Selectivity for human recombinant renin over beta-secretase
[11] = Selectivity for human recombinant renin over cathepsin D
[12] = Selectivity for human recombinant renin over cathepsin E
[13] = Half life in human liver microsomes; format: ADME, Microsome
[14] = Cmax in cynomolgus monkey at 1 mg/kg, po; format: ADME, organism-based, Macaca fascicularis; set-up: dose 1 mg/kg, route oral; conditions: in vivo
[15] = Tmax in cynomolgus monkey at 1 mg/kg, po; format: ADME, organism-based, Macaca fascicularis; set-up: dose 1 mg/kg, route oral; conditions: in vivo
[16] = AUC (0 to t) in cynomolgus monkey at 1 mg/kg, po; format: ADME, organism-based, Macaca fascicularis; set-up: dose 1 mg/kg, route oral; conditions: plasma
[17] = Half life in cynomolgus monkey at 1 mg/kg, po; format: ADME, organism-based, Macaca fascicularis; set-up: dose 1 mg/kg, route oral; conditions: in vivo
[18] = Clearance in cynomolgus monkey at 1 mg/kg, iv; format: ADME, organism-based, Macaca fascicularis; set-up: dose 1 mg/kg, route intravenous; conditions: in vivo
[19] = Volume of distribution at steady state in cynomolgus monkey at 1 mg/kg, iv or 1 mg/kg, po; format: ADME, organism-based, Macaca fascicularis; conditions: in vivo, read-out: Vdss
[20] = Oral bioavailability in cynomolgus monkey at 1 mg/kg; format: ADME, organism-based, Macaca fascicularis; conditions: in vivo
In short: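 Cynomolgus monkeys were dosed with the fumarate salt orally at 1 mg/kg and intravenously at 1 mg/kg. Oral bioavailability (F, %) was reported alongside oral Cmax, tmax, AUC(0-t), oral t1/2, IV clearance and Vss.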

Rattus norvegicus [21] = assay: Reduction in mean blood pressure in double transgenic rat model of hypertension at 10 mg/kg, po after >20 hrs; format: functional, organism-based; set-up: dose 10 mg/kg
In short: (§3)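 Double transgenic rats expressing human renin and human angiotensinogen (dTGR) given a single 10 mg/kg oral dose; mean arterial pressure followed over 24 h against vehicle-treated animals, with statistical significance assessed.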

[22] = Cmax in cynomolgus monkey at 2 mg/kg, po; format: ADME, organism-based, Macaca fascicularis; set-up: dose 2 mg/kg, route oral; conditions: in vivo
[23] = Tmax in cynomolgus monkey at 2 mg/kg, po; format: ADME, organism-based, Macaca fascicularis; set-up: dose 2 mg/kg, route oral; conditions: in vivo
[24] = Oral bioavailability in cynomolgus monkey at 2 mg/kg; format: ADME, organism-based, Macaca fascicularis; conditions: in vivo
Rattus norvegicus [25] = assay: Reduction in mean blood pressure in double transgenic rat model of hypertension at 10 mg/kg, po after 24 hrs; format: functional, organism-based; set-up: dose 10 mg/kg; in short: as §3
[26] = AUC (0 to t) in cynomolgus monkey at 2 mg/kg, po; format: ADME, organism-based, Macaca fascicularis; set-up: dose 2 mg/kg, route oral; conditions: plasma
[27] = Half life in cynomolgus monkey at 2 mg/kg, po; format: ADME, organism-based, Macaca fascicularis; set-up: dose 2 mg/kg, route oral; conditions: in vivo
Rattus norvegicus [28] = assay: as §1; format: ADME, organism-based, Plasma; set-up: dose 10 mg/kg, route oral; conditions: in vivo
Rattus norvegicus [29] = assay: as §2; format: ADME, organism-based; conditions: in vivo

CNC[C@H](CC1CCCCC1)NC(=O)N1CCC[C@@H]([C@@](O)(CCCNC(=O)OC)c2cccc(Cl)c2)C1
IC50 (Renin [1]): 0.18 nM
IC50 (Renin [2]): 3.7 nM
Cmax [3]: 5 ng/mL
Tmax [4]: 0.9 h
AUC(0-t) [5]: 10 ng·h/mL
half-life [6]: 1.8 h
clearance [7]: 34 mL/min/kg
Vd [8]: 29 L/kg
bioavailability [9]: 0.3%

CNC[C@H](CC1CCCCC1)NC(=O)N1CCC[C@@H]([C@@](O)(CCCNC(=O)C2CC2)c2cccc(Cl)c2)C1
IC50 (Renin [1]): 17 nM
IC50 (Renin [2]): 79 nM

CNC[C@H](CC1CCCCC1)NC(=O)N1CCC[C@@H]([C@@H](OCCNC(=O)OC)c2ccccc2)C1
IC50 (Renin [1]): 1.17 nM
IC50 (Renin [2]): 2.9 nM

COC(=O)NCCO[C@@H](c1cccc(Cl)c1)[C@@H]1CCCN(C(=O)N[C@H](CN)CC2CCCCC2)C1
IC50 (Renin [1]): 0.48 nM
IC50 (Renin [2]): 2.6 nM
Cmax [3]: 63 ng/mL
Tmax [4]: 4 h
AUC(0-t) [5]: 201 ng·h/mL
half-life [6]: 7.8 h
clearance [7]: 53 mL/min/kg
Vd [8]: 51 L/kg
bioavailability [9]: 7.2%

CNC[C@H](CC1CCCCC1)NC(=O)N1CCC[C@@H]([C@@H](OCCNC(=O)OC)c2cccc(Cl)c2)C1
IC50 (Renin [1]): 0.48 nM
IC50 (Renin [2]): 0.82 nM
Cmax [3]: 94 ng/mL
Tmax [4]: 3 h
AUC(0-t) [5]: 301 ng·h/mL
half-life [6]: 9.7 h
clearance [7]: 36 mL/min/kg
Vd [8]: 19 L/kg
bioavailability [9]: 9.4%
Selectivity ratio [10]: > 1000
Selectivity ratio [11]: > 1000
Selectivity ratio [12]: > 1000
half-life [13]: > 0.5 h
Cmax [14]: 33.3 ng/mL
Tmax [15]: 1 h
AUC(0-t) [16]: 130 ng·h/mL
half-life [17]: 29.2 h
clearance [18]: 11.7 mL/min/kg
Vd [19]: 9.8 L/kg
bioavailability [20]: 9.9%
Activity (Rattus norvegicus [21]): Active

COCCCOc1cc(C[C@@H](C[C@H](N)[C@@H](O)C[C@H](C(=O)NCC(C)(C)C(N)=O)C(C)C)C(C)C)ccc1OC
AUC(0-t) [5]: 21 ng·h/mL
half-life [6]: 13.5 h
clearance [18]: 2.5 mL/min/kg
Cmax [22]: 29.5 ng/mL
Tmax [23]: 1.3 h
bioavailability [24]: 1.4%
Activity (Rattus norvegicus [25]): Active
AUC(0-t) [26]: 154 ng·h/mL
half-life [27]: 9.8 h

CNC[C@H](CC1CCCCC1)NC(=O)N1CCC[C@@H]([C@@H](OCCNC(=O)OC)c2cc(F)cc(F)c2)C1
IC50 (Renin [1]): 0.23 nM
IC50 (Renin [2]): 1.2 nM

CCOCCCO[C@@H](c1ccccc1)[C@@H]1CCCN(C(=O)N[C@H](CNC)CC2CCCCC2)C1
AUC(0-t) [5]: 832 ng·h/mL
half-life [6]: 5.9 h

CNC[C@H](CC1CCCCC1)NC(=O)N1CCC[C@@H]([C@@](O)(CCCNS(N)(=O)=O)c2cccc(Cl)c2)C1
IC50 (Renin [1]): 46 nM
IC50 (Renin [2]): 297 nM

CNC[C@H](CC1CCCCC1)NC(=O)N1CCC[C@@H]([C@@H](OCCNC(=O)OC)c2cc(F)cc(Cl)c2)C1
IC50 (Renin [1]): 0.52 nM
IC50 (Renin [2]): 1.5 nM
Cmax [3]: 54 ng/mL
Tmax [4]: 4 h
AUC (Rattus norvegicus [28]): 166 ng·h/mL
half-life [6]: 7.2 h
Vd [8]: 38 L/kg
F (Rattus norvegicus [29]): 13.1%

CNC[C@H](CC1CCCCC1)NC(=O)N1CCC[C@@H]([C@@H](OCCNC(=O)OC)c2cccc(F)c2F)C1
IC50 (Renin [1]): 1.7 nM
IC50 (Renin [2]): 6.2 nM

CNC[C@H](CC1CCCCC1)NC(=O)N1CCC[C@@H]([C@@H](OCCNC(=O)OC)c2cc(F)ccc2F)C1
IC50 (Renin [1]): 0.62 nM
IC50 (Renin [2]): 2.7 nM

CNC[C@H](CC1CCCCC1)NC(=O)N1CCC[C@@H]([C@@H](OCCNC(=O)OC)c2cc(Cl)ccc2F)C1
IC50 (Renin [1]): 0.62 nM
IC50 (Renin [2]): 2.1 nM

CNC[C@H](CC1CCCCC1)NC(=O)N1CCC[C@@H]([C@@H](OCCNC(=O)OC)c2cccc(C)c2)C1
IC50 (Renin [1]): 0.47 nM
IC50 (Renin [2]): 4 nM
